In ChEMBL document CHEMBL2146443, “Cytotoxicity and DNA binding property of phenanthrene imidazole with polyglycol side chains” (Bioorg Med Chem Lett, 2012):
pIC50: −log10 of the molar value. Calls of active or inactive are those of the source. The calls are words filed in the database; no cut-off is given here.

What was measured:
Nucleic Acid [1] = experiment: Binding affinity to calf thymus DNA at 4 x 10^-5 M at pH 7.5 by fluorescence spectrophotometry; type: nucleic-acid assay; conditions: Bos taurus
How it was run: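 Emission quenching: compound at 4.0 × 10^-5 M, excitation 320 nm, 5.0 nm slits, titrated with Ct-DNA 0–400 μM in 1 mM phosphate buffer pH 7.5, 20 mM NaCl, 5% DMSO, 25 °C. F/F0 plotted against DNA concentration; Stern-Volmer constants derived.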

KB = experiment: Antiproliferative activity against human KB cells by MTT assay; type: functional, cell-based
Nucleic Acid [2] = experiment: Binding affinity to calf thymus DNA at 2 x 10^-5 M at pH 7.5 by circular dichroism; type: nucleic-acid assay; conditions: Bos taurus
How it was run: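 Circular dichroism of Ct-DNA (6.0 × 10^-5 M) alone and with compound (2.0 × 10^-5 M), in 10 mM phosphate buffer pH 7.5 with 20 mM NaCl and 5% DMSO, 25 °C.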

Nucleic Acid [3] = experiment: Binding affinity to calf thymus DNA at 4 x 10^-5 M at pH 7.5 by UV-Vis spectrophotometry; type: nucleic-acid assay; conditions: Bos taurus
How it was run: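 UV–vis titration: compound at 4.0 × 10^-5 M with Ct-DNA added (0–400 μM) in 1 mM phosphate buffer pH 7.5, 20 mM NaCl, 5% DMSO (v/v), 25 °C. Absorbance read over 300–400 nm to avoid DNA interference; binding constants fitted at maximum absorption band.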

BGC-823 = experiment: Antiproliferative activity against human BGC823 cells by MTT assay; type: functional, cell-based
HL-60 = experiment: Antiproliferative activity against human HL60 cells by MTT assay; type: functional, cell-based
Bel-7402 = experiment: Antiproliferative activity against human Bel7402 cells by MTT assay; type: functional, cell-based
Nucleic Acid [4] = experiment: Binding affinity to calf thymus DNA assessed as change in melting temperature at 5 x 10^-6 M at pH 7.5 relative to control; type: nucleic-acid assay; conditions: Bos taurus
[5] = Solubility in phosphate buffer at pH 7.5; type: physicochemical

Activity (Nucleic Acid [1]) | pIC50 (KB) | Activity (Nucleic Acid [2]) | K (Nucleic Acid [3]) | pIC50 (BGC-823) | pIC50 (HL-60) | pIC50 (Bel-7402) | ΔTm (Nucleic Acid [4]) | solubility [5] | SMILES
– | 4.51 | – | – | 4.65 | 5.09 | 4.74 | – | Insoluble | OCCOCCOc1ccc(-c2nc3c4ccccc4c4ccccc4c3[nH]2)cc1
– | 4.35 | – | – | 4.62 | 4.92 | 4.55 | – | Insoluble | OCCOCCOCCOc1ccc(-c2nc3c4ccccc4c4ccccc4c3[nH]2)cc1
– | 5.15 | – | – | 5.20 | 4.95 | 5.33 | – | Insoluble | OCCOc1ccc(-c2nc3c4ccccc4c4ccccc4c3[nH]2)cc1

Continued, compound first:

SMILES | Activity (Nucleic Acid [1]) | pIC50 (KB) | Activity (Nucleic Acid [2]) | K (Nucleic Acid [3]) | pIC50 (BGC-823) | pIC50 (HL-60) | pIC50 (Bel-7402) | ΔTm (Nucleic Acid [4]) | solubility [5]
Cn1c(-c2ccc(OCCO)cc2)[n+](C)c2c3ccccc3c3ccccc3c21 | Active | 4.84 | Active | 1.68 ×10⁶ /M | 4.97 | 4.61 | 4.85 | 4.8 °C | –
Cn1c(-c2ccc(OCCOCCOCCO)cc2)[n+](C)c2c3ccccc3c3ccccc3c21 | Active | 5.04 | Active | 0.709 ×10⁶ /M | 5.15 | 4.81 | 4.98 | 4 °C | –
Cn1c(-c2ccc(OCCOCCO)cc2)[n+](C)c2c3ccccc3c3ccccc3c21 | Active | 4.96 | Active | 1.51 ×10⁶ /M | 5.03 | 4.92 | 4.97 | 4.2 °C | –
